Source: ChEMBL document CHEMBL5107945, “Synthesis and biological evaluation of bergenin derivatives as new immunosuppressants” (RSC Med Chem, 2021)

Tests used:
[1] = Inhibition of ConA-induced proliferation of BALB/c mouse splenocyte at 10 uM incubated for 48 hrs by CCK-8 assay relative to control; format: functional
Procedure, shortened: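 Male BALB/c mouse splenocytes (6–8 weeks; red cells lysed with 0.84% NH4Cl), 5 × 10^5 cells/well in RPMI-1640 with 10% FBS and pen/strep, were stimulated with 5 μg/mL Con A with or without 10 μM compound for 48 h at 37 °C, 5% CO2. CCK-8 was added for 3 h and OD450 read. Inhibition was calculated against Con A-only wells; means ± SEM, ≥3 independent experiments.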

[2] = Inhibition of ConA-induced IFN-gamma secretion in BALB/c mouse splenocyte at 10 uM incubated for 48 hrs by ELISA relative to control; format: functional
Procedure, shortened: (§1)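 Male BALB/c splenocytes, 5 × 10^5 cells/well, were treated with Con A (5 μg/mL) plus compound at 5 or 10 μM for 48 h at 37 °C, 5% CO2. Plates were spun at 4 °C, 1500 rpm, 5 min. Cell-free supernatant IFN-γ or IL-4 was measured by capture-antibody ELISA. Inhibition was calculated against Con A-only wells; means ± SEM, ≥3 independent experiments.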

[3] = Inhibition of ConA-induced IL-4 secretion in BALB/c mouse splenocyte at 10 uM incubated for 48 hrs by ELISA relative to control; format: functional; procedure, shortened: as §1
[4] = Cytotoxicity against human Jurkat cells assessed as reduction in cell viability incubated for 48 hrs by CCK-8 assay; format: toxicity, cell-based
Procedure, shortened: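 Human Jurkat T-leukemia cells in RPMI-1640 with 10% FBS and pen/strep, 2.5 × 10^4 cells/well, were exposed to serially diluted compound at 37 °C for 48 h. Viability was read by CCK-8 (3 h, OD450). IC50 is the concentration reducing viability to 50%.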

[5] = Inhibition of ConA-induced proliferation of BALB/c mouse splenocyte incubated for 48 hrs by CCK-8 assay relative to control; format: functional, cell-based
Procedure, shortened: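 IC50 was measured only for compounds giving over 50% inhibition at 10 μM. Con A (5 μg/mL)-stimulated male BALB/c splenocytes, 5 × 10^5 cells/well in RPMI-1640/10% FBS, were cultured 48 h at 37 °C, 5% CO2. Read-out was CCK-8, 3 h incubation, OD450. IC50 came from at least three independent tests.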

[6] = Inhibition of ConA-induced proliferation of BALB/c mouse splenocyte at 1 uM incubated for 48 hrs by CCK-8 assay relative to control; format: functional
Procedure, shortened: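 Positive-control condition: cyclosporine A at 1 μM in the same Con A (5 μg/mL)-stimulated BALB/c splenocyte culture, 5 × 10^5 cells/well, 48 h at 37 °C, 5% CO2. Proliferation was read by CCK-8 (3 h, OD450) against Con A-only wells.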

[7] = Selectivity index, ratio of IC50 for cytotoxicity against human Jurkat cells to IC50 for inhibition of ConA-induced proliferation of BALB/c mouse splenocyte; format: toxicity, cell-based; settings: mouse (splenocytes), ConA-stimulated mouse splenocytes, read-out: Ratio IC50
Procedure, shortened: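 Ratio of Jurkat IC50 to splenocyte IC50. Jurkat: 2.5 × 10^4 cells/well, serial dilutions, 48 h, 37 °C, CCK-8 viability. Splenocytes: BALB/c cells, 5 × 10^5/well, with 5 μg/mL Con A, 48 h, 37 °C, 5% CO2, CCK-8 read at OD450.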

| SMILES | inhibition at 10 µM [1] [%] | inhibition at 10 µM [2] [%] | inhibition at 10 µM [3] [%] | IC50 at 48 h [4] [µM] | IC50 [5] [µM] | inhibition at 1 µM [6] [%] | selectivity ratio [7] |
| --- | --- | --- | --- | --- | --- | --- | --- |
| CCCCCCCCOc1cc2c(c(OCCCCCCCC)c1OC)[C@@H]1O[C@H](CO)[C@@H](O)[C@H](O)[C@H]1OC2=O | -21.5 | – | – | – | – | – | – |
| CCCCCCCOc1cc2c(c(OCCCCCCC)c1OC)[C@@H]1O[C@H](CO)[C@@H](O)[C@H](O)[C@H]1OC2=O | 99 | 102 | 98.6 | 4.18 | 7.21 | – | – |
| C/C=C/C[C@@H](C)[C@@H](O)[C@H]1C(=O)N[C@@H](CC)C(=O)N(C)CC(=O)N(C)[C@@H](CC(C)C)C(=O)N[C@@H](C(C)C)C(=O)N(C)[C@@H](CC(C)C)C(=O)N[C@@H](C)C(=O)N[C@H](C)C(=O)N(C)[C@@H](CC(C)C)C(=O)N(C)[C@@H](CC(C)C)C(=O)N(C)[C@@H](C(C)C)C(=O)N1C [CYCLOSPORINE] | – | – | – | – | – | 93.5 | – |
| COc1c(OCc2ccccc2)cc2c(c1OCc1ccccc1)[C@@H]1O[C@@H]3CO[C@@H](c4ccccc4)O[C@H]3[C@H](NS(C)(=O)=O)[C@H]1OC2=O | 84.9 | 71.1 | 67.5 | 33.1 | 5.39 | – | 6 |
| COc1c(O)cc2c(c1O)[C@@H]1O[C@H](CO)[C@@H](O)[C@H](O)[C@H]1OC2=O [BERGENIN] | 11.7 | -6.2 | 18.3 | – | – | – | – |
| COc1c(OCc2ccccc2)cc2c(c1OCc1ccccc1)[C@@H]1O[C@@H]3CO[C@@H](c4ccccc4)O[C@H]3[C@H](N=[N+]=[N-])[C@H]1OC2=O | -2.26 | – | – | – | – | – | – |
| CCCCCCCOc1cc2c(c(OCCCCCCC)c1OC)[C@@H]1O[C@H](CO)[C@@H](OCc3ccccc3)[C@H](O)[C@H]1OC2=O | 69.8 | 51.3 | 51.4 | 16.1 | 10.6 | – | – |
| COc1c(OCc2ccccc2)cc2c(c1OCc1ccccc1)[C@@H]1O[C@@H]3CO[C@@H](c4ccccc4)O[C@H]3[C@H](N)[C@H]1OC2=O | 72.6 | 48.4 | 8.7 | 39.3 | 8.19 | – | – |
| CCCCCCCCCCOc1cc2c(c(OCCCCCCCCCC)c1OC)[C@@H]1O[C@H](CO)[C@@H](O)[C@H](O)[C@H]1OC2=O | 15.4 | – | – | – | – | – | – |
| COc1c(OCc2ccccc2)cc2c(c1OCc1ccccc1)[C@@H]1O[C@H](CO)[C@@H](O)[C@H](O)[C@H]1OC2=O | -5.95 | – | – | – | – | – | – |
| COc1c(OCc2ccccc2)cc2c(c1OCc1ccccc1)[C@@H]1O[C@@H]3CO[C@@H](c4ccccc4)O[C@H]3[C@@H](O)[C@H]1OC2=O | 11.2 | – | – | – | – | – | – |
| COc1c(O)cc2c(c1O)[C@@H]1O[C@@H]3CO[C@@H](c4ccccc4)O[C@H]3[C@H](O)[C@H]1OC2=O | -3.78 | – | – | – | – | – | – |
| COc1c(OCc2ccccc2)cc2c(c1OCc1ccccc1)[C@@H]1O[C@@H]3CO[C@@H](c4ccccc4)O[C@H]3[C@@H](OS(=O)(=O)C(F)(F)F)[C@H]1OC2=O | 75.9 | 68.6 | 63.1 | 44.2 | 8.05 | – | – |
| CCCCOc1cc2c(c(OCCCC)c1OC)[C@@H]1O[C@H](CO)[C@@H](O)[C@H](O)[C@H]1OC2=O | -9.27 | – | – | – | – | – | – |
| CCCCCCCOc1cc2c(c(OCCCCCCC)c1OC)[C@@H]1O[C@@H]3CO[C@@H](c4ccccc4)O[C@H]3[C@H](O)[C@H]1OC2=O | -6.83 | – | – | – | – | – | – |
| COc1c(OCc2ccccc2)cc2c(c1OCc1ccccc1)[C@@H]1O[C@@H]3CO[C@@H](c4ccccc4)O[C@H]3[C@H](OS(=O)(=O)C(F)(F)F)[C@H]1OC2=O | -1.62 | – | – | – | – | – | – |
| CCCCCCOc1cc2c(c(OCCCCCC)c1OC)[C@@H]1O[C@H](CO)[C@@H](O)[C@H](O)[C@H]1OC2=O | 98.1 | 67.4 | 61.9 | 5.21 | 8.16 | – | – |
| COc1c(OCc2ccccc2)cc2c(c1OCc1ccccc1)[C@@H]1O[C@@H]3CO[C@@H](c4ccccc4)O[C@H]3[C@H](O)[C@H]1OC2=O | 91.4 | 71 | 76.9 | 21 | 3.52 | – | 5.96 |
| C[C@H]1C[C@H]2[C@@H]3CCC4=CC(=O)C=C[C@]4(C)[C@@]3(F)[C@@H](O)C[C@]2(C)[C@@]1(O)C(=O)CO [BETAMETHASONE] | 89.6 | 99.3 | 96.9 | – | – | – | – |
| CCCCCOc1cc2c(c(OCCCCC)c1OC)[C@@H]1O[C@H](CO)[C@@H](O)[C@H](O)[C@H]1OC2=O | 5.4 | – | – | – | – | – | – |
| CCCCCCCOc1cc2c(c(OCCCCCCC)c1OC)[C@@H]1O[C@H](COCc3ccccc3)[C@@H](O)[C@H](O)[C@H]1OC2=O | 99.4 | 99.6 | 95.9 | 10.1 | 7.66 | – | – |
